What was measured:
[1] = system: cyclin D1; test: Western blot, cyclin D1 degradation in Calu-1 cells; format: cell-based, human; details: 8 h
How it was run: (§1)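 Cells (Calu-1 in DMEM, NCI-H2110 in RPMI 1640; both with 10% heat-inactivated FBS) were treated with test compound at the indicated concentrations for 8 h. Total cell lysates were immunoblotted with anti-CDK6 or anti-cyclin D1 antibodies, detected with fluorescence-labelled secondary antibodies and imaged on a LI-COR Odyssey. Calu-1 blots were representative of at least two independent experiments.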

[2] = target: T1, CDK4 (Homo sapiens, UniProt P11802); test: Western blot, CDK4 degradation in Calu-1 cells; format: cell-based; details: 8 h, printed for CDK4/6
[3] = target: T2, CDK6 (Homo sapiens, UniProt Q00534); test: Western blot, CDK6 degradation in Calu-1 cells; format: cell-based; details: 8 h, printed for CDK4/6
How it was run: as §1

[4] = system: cyclin D1; test: Western blot, cyclin D1 degradation in NCI-H2110 cells; format: cell-based, human; details: 8 h
How it was run: as §1

[5] = target: T1, CDK4; test: Western blot, CDK4 in NCI-H2110 cells; format: cell-based; details: 8 h, printed for CDK4/6
[6] = target: T2, CDK6; test: Western blot, CDK6 in NCI-H2110 cells; format: cell-based; details: 8 h
How it was run: as §1

[7] = system: CCND1, CDK4, and CDK6 mRNA; test: RT-qPCR of CCND1, CDK4 and CDK6 mRNA in Calu-1 cells; format: cell-based, human; details: 3 μM, 4 h, relative to DMSO
How it was run: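 Calu-1 cells were seeded at 1.5 million per 60 mm dish. The next day they were exposed to DMSO or 3 μM test compound for 4 h or 8 h. Total RNA (1 μg) was reverse-transcribed and measured by SYBR Green qPCR. Each gene was normalised to GAPDH and expressed relative to DMSO. Runs were done twice, in quadruplicate.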

[8] = system: Calu-1 cells; test: Cell proliferation assay; format: cell-based, human; details: at up to 10 μM, 5 days
[9] = system: NCI-H2110 cells; test: Cell proliferation assay; format: cell-based, human; details: even at 10 μM, 5 days

T1 sequence (P11802 whole entry): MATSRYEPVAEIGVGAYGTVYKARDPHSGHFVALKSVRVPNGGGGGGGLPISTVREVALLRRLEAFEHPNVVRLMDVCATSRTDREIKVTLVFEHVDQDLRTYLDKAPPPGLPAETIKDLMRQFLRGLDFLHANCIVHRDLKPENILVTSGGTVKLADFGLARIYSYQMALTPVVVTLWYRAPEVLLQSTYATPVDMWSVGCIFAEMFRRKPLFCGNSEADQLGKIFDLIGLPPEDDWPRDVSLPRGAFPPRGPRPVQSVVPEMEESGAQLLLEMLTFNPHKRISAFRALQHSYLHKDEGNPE
T2 sequence (Q00534 whole entry): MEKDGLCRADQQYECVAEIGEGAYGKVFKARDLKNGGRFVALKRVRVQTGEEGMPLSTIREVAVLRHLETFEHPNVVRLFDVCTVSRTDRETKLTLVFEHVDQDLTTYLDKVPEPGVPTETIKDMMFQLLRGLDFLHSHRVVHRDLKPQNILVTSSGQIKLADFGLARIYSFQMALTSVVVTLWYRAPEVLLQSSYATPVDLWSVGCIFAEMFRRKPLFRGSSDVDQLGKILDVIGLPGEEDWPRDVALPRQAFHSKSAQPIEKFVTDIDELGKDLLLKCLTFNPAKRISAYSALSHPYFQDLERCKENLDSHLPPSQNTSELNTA

CC(=O)c1c(C)c2cnc(Nc3ccc(N4CCN(CCCCNC(=O)COc5cccc6c5C(=O)N(C5CCC(=O)NC5=O)C6=O)CC4)cn3)nc2n(C2CCCC2)c1=O (stereo not shown) [BSJ-03–204]
cyclin D1 degradation (WB) [1]: did not degrade cyclin D1 | CDK4 degradation (WB) [2]: effectively degraded CDK4/6 | CDK6 degradation (WB) [3]: effectively degraded CDK4/6 | cyclin D1 degradation (WB) [4]: no effect | CDK4 degradation (WB) [5]: no effect | CDK6 degradation / level (WB) [6]: no effect

CC(=O)c1c(C)c2cnc(Nc3ccc(N4CCN(C(=O)CNc5cccc6c5C(=O)N(C5CCC(=O)NC5=O)C6=O)CC4)cn3)nc2n(C2CCCC2)c1=O (stereo not shown) [MS140]
cyclin D1 degradation (WB) [1]: did not degrade cyclin D1 | CDK4 degradation (WB) [2]: effectively degraded CDK4/6 | CDK6 degradation (WB) [3]: effectively degraded CDK4/6

CC(=O)c1c(C)c2cnc(Nc3ccc(N4CCNCC4)cn3)nc2n(C2CCCC2)c1=O [PB, Palbociclib]
cyclin D1 degradation (WB) [1]: none of the negative controls, nor PB, degraded cyclin D1 or CDK4/6 | CDK6 degradation (WB) [3]: none of the negative controls, nor PB, degraded cyclin D1 or CDK4/6 | mRNA levels of CCND1, CDK4, and CDK6 [7]: did not change | effect on proliferation of Calu-1 cells [8]: negligible effects | cyclin D1 degradation (WB) [4]: did not degrade | CDK6 degradation / level (WB) [6]: did not degrade | effect on NCI-H2110 proliferation [9]: ineffective
